Legend:
Cannabinoid receptor 2 [1] = target: T1, Cannabinoid receptor 2 (Homo sapiens, UniProt P34972); experiment: Agonist activity at human CB2 receptor expressed in CHO cells assessed as inhibition of forskolin-stimulated cAMP level; format: functional, cell-based
Summary of the method: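 CHO cells expressing human CB2, 5000 cells/well, incubated overnight at 37 °C. Compounds given in stimulation buffer with 1 mM IBMX, 0.25% BSA and 10 µM forskolin for 30 min at 37 °C. Cells lysed and cAMP read by enzyme-fragment kit. Forskolin-stimulated cAMP versus cAMP with 200 nM CP-55940 defines 100%. EC50 from four-parameter logistic fit. Triplicate, at least three runs.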

Cannabinoid receptor 2 [2] = target: T1, Cannabinoid receptor 2; experiment: Agonist activity at human CB2 receptor expressed in CHO cells assessed as inhibition of forskolin-stimulated cAMP level relative to CP-55940; format: functional, cell-based; parameters: Activity: scale not given: the % may be the effect or the level left
Summary of the method: (§1)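 CHO cells stably expressing human CB2 or CB1 were seeded at 5000 cells/well and grown overnight at 37 °C. Compounds were added in stimulation buffer (1 mM IBMX, 0.25% BSA, 10 µM forskolin) for 30 min at 37 °C. cAMP was measured in lysates with a cAMP kit; 100% = forskolin-stimulated cAMP versus level with 200 nM CP-55940. EC50 came from a four-parameter logistic fit; efficacy is relative to CP-55940. Each run was triplicate, at least three times.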

Homo sapiens = species: Homo sapiens; experiment: Selectivity for human CB2 receptor over human CB1 receptor by cAMP assay; summary of the method: as §1
Cannabinoid receptor 2 [3] = target: T1, Cannabinoid receptor 2; experiment: Displacement of [3H]CP-55940 from human CB2 receptor expressed in HEK cells; format: cell-based, HEK293
Summary of the method: (§2)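 SPA binding with HEK membranes expressing human CB1 (2.5 µg/well) or CB2 (2 µg/well) on poly-L-lysine beads. Buffer: 50 mM Tris pH 7.5, 2.5 mM EDTA, 5 mM MgCl2, 0.8% fatty-acid-free BSA. Compounds at 1e-5 to 1e-10 M. [3H]-CP-55940 final 2.5 nM (CB1) or 4 nM (CB2). IC50 from four-parameter logistic fit, converted to Ki by Cheng-Prusoff.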

Cannabinoid receptor 1 = Cannabinoid receptor 1 (Homo sapiens, UniProt P21554); experiment: Displacement of [3H]CP-55940 from human CB1 receptor expressed in HEK cells; format: cell-based, HEK293; summary of the method: as §2
Chain of Cannabinoid receptor 1 (P21554 whole entry): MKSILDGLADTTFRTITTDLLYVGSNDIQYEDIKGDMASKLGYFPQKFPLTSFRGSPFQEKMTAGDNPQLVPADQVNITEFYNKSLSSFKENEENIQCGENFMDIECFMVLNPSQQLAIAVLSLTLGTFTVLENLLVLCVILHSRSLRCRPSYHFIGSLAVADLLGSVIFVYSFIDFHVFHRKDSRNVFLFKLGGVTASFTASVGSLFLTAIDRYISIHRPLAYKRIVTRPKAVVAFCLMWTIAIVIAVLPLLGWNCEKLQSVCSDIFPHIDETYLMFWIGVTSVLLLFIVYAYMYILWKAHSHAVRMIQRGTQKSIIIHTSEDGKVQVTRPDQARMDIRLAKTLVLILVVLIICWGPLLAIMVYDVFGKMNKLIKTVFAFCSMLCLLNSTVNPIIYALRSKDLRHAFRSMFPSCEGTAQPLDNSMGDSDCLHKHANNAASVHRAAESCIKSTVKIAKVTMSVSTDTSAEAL

T1 sequence (P34972 whole entry, the tested form may be a part): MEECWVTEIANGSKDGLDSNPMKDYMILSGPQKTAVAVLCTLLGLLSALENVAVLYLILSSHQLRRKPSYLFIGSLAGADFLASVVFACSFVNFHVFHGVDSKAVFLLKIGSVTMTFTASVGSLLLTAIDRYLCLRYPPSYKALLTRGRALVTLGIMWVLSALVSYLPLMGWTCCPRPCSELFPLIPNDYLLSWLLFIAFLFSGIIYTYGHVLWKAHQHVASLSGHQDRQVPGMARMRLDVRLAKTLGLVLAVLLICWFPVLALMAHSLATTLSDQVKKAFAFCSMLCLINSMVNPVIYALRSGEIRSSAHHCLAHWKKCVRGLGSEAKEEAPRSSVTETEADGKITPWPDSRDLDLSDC

## Cc1ccc(C(=O)N2CCCCC2)cc1S(=O)(=O)N1CCCCC1
Cannabinoid receptor 2 [1]
  EC50: 82 nM
Cannabinoid receptor 2 [2]
  Emax: 85%
Homo sapiens
  Selectivity ratio: > 240

## Cc1ccc(C(=O)N2CCC3CCCCC3C2)cc1S(=O)(=O)NCC(C)C (stereo not drawn)
Cannabinoid receptor 2 [1]
  EC50: 14 nM
Cannabinoid receptor 2 [2]
  Activity: 96%
Homo sapiens
  Selectivity ratio: 939

## Cc1ccc(C(=O)N[C@H](C)C2CCCCC2)cc1S(=O)(=O)N1CCCCC1
Cannabinoid receptor 2 [1]
  EC50: 18 nM
Cannabinoid receptor 2 [2]
  Activity: 85%
Homo sapiens
  Selectivity ratio: 45

## Cc1ccc(C(=O)N2CCC3CCCCC3C2)cc1S(=O)(=O)N1CCCCC1 (stereo not drawn)
Cannabinoid receptor 2 [1]
  EC50: 1.5 nM
Cannabinoid receptor 2 [2]
  Activity: 95%
Homo sapiens
  Selectivity ratio: 4330

## Cc1ccc(C(=O)Nc2ccccc2C(F)(F)F)cc1S(=O)(=O)N1CCCCC1
Cannabinoid receptor 2 [1]
  EC50: 2 nM
Cannabinoid receptor 2 [2]
  Activity: 92%
Homo sapiens
  Selectivity ratio: 96

## Cc1ccc(C(=O)N(C)C2CCCCC2)cc1S(=O)(=O)N1CCCCC1
Cannabinoid receptor 2 [1]
  EC50: 119 nM
Cannabinoid receptor 2 [2]
  Activity: 86%
Homo sapiens
  Selectivity ratio: 38

## Cc1ccccc1NC(=O)c1ccc(C)c(S(=O)(=O)N2CCCCC2)c1
Cannabinoid receptor 2 [1]
  EC50: 154 nM
Cannabinoid receptor 2 [2]
  Activity: 76%
Homo sapiens
  Selectivity ratio: 1.5

## Cc1ccc(C(=O)NC2(C)CCCCC2)cc1S(=O)(=O)N1CCCCC1
Cannabinoid receptor 2 [1]
  EC50: 18 nM
Cannabinoid receptor 2 [2]
  Activity: 58%

## O=C(NCC1CCOCC1)c1cnc(Nc2ccc(Cl)cc2Cl)nc1C(F)(F)F
Cannabinoid receptor 2 [2]
  Activity: 95%
Homo sapiens
  Selectivity ratio: > 470

## Cc1ccc(C(=O)N2CCC3CCCCC3C2)cc1S(=O)(=O)N1CCS(=O)(=O)CC1 (stereo not drawn)
Cannabinoid receptor 2 [1]
  EC50: 2 nM
Cannabinoid receptor 2 [2]
  Activity: 99%
Homo sapiens
  Selectivity ratio: 7740

## Cc1ccc(C(=O)N2CCC3CCCCC3C2)cc1S(=O)(=O)N1CCSCC1 (stereo not drawn)
Cannabinoid receptor 2 [1]
  EC50: 1 nM
Cannabinoid receptor 2 [2]
  Activity: 90%
Homo sapiens
  Selectivity ratio: 3250

## Cc1ccc(C(=O)Oc2cccc3cccnc23)cc1S(=O)(=O)N1CCCCC1
Cannabinoid receptor 2 [1]
  EC50: < 1 nM
Cannabinoid receptor 2 [3]
  Ki: 4 nM
Cannabinoid receptor 1
  Ki: 3 nM
Cannabinoid receptor 2 [2]
  Activity: 99%
Homo sapiens
  Selectivity ratio: 1

## Cc1ccc(C(=O)N2CCC3CCCCC3C2)cc1S(=O)(=O)N1CCN(C(C)C)CC1 (stereo not drawn)
Cannabinoid receptor 2 [1]
  EC50: 588 nM
Cannabinoid receptor 2 [2]
  Activity: 45%

## O=C(c1ccc(Cl)c(S(=O)(=O)N2CCCC2)c1)N1CCC2CCCCC2C1 (stereo not drawn)
Cannabinoid receptor 2 [1]
  EC50: 4 nM
Cannabinoid receptor 2 [2]
  Activity: 93%
Homo sapiens
  Selectivity ratio: 520

## Cc1ccc(C(=O)Nc2cccc(Cl)c2)cc1S(=O)(=O)N1CCCCC1
Cannabinoid receptor 2 [1]
  EC50: 27 nM
Cannabinoid receptor 2 [2]
  Activity: 80%
Homo sapiens
  Selectivity ratio: 31

## CC(C)c1ccc(C(=O)NC2CCCCC2)cc1S(=O)(=O)N1CCCC1
Cannabinoid receptor 2 [1]
  EC50: 4 nM
Cannabinoid receptor 2 [2]
  Activity: 86%
Homo sapiens
  Selectivity ratio: 60

## Cc1ccc(C(=O)N2CCC3CCCCC3C2)cc1S(=O)(=O)NC(C)C (stereo not drawn)
Cannabinoid receptor 2 [1]
  EC50: 2280 nM
Cannabinoid receptor 2 [2]
  Activity: 101%
Homo sapiens
  Selectivity ratio: 0.1

## Cc1ccc(C(=O)Nc2ccccc2)cc1S(=O)(=O)N1CCCCC1
Cannabinoid receptor 2 [1]
  EC50: 139 nM
Cannabinoid receptor 2 [2]
  Activity: 74%
Homo sapiens
  Selectivity ratio: 6

## Cc1ccc(C(=O)N2CCC3CCCCC3C2)cc1S(=O)(=O)N1CCC(O)CC1 (stereo not drawn)
Cannabinoid receptor 2 [1]
  EC50: 215 nM
Cannabinoid receptor 2 [2]
  Activity: 86%
Homo sapiens
  Selectivity ratio: 37

## Cc1ccc(C(=O)N2CCC3CCCCC3C2)cc1S(=O)(=O)Nc1ccccc1 (stereo not drawn)
Cannabinoid receptor 2 [1]
  EC50: > 20000 nM

## O=C(c1ccc(Cl)c(S(=O)(=O)N2CCCC2)c1)N1CC[C@@H]2CCCC[C@H]2C1 (relative stereo)
Cannabinoid receptor 2 [1]
  EC50: 3 nM
Cannabinoid receptor 2 [2]
  Activity: 89%
Homo sapiens
  Selectivity ratio: 3770

## Cc1ccc(C(=O)NC2CCCCC2)cc1S(=O)(=O)N1CCCC1
Cannabinoid receptor 2 [1]
  EC50: 21 nM
Cannabinoid receptor 2 [2]
  Activity: 81%
Homo sapiens
  Selectivity ratio: 181

## O=C(c1cccc(S(=O)(=O)N2CCCC2)c1)N1CC[C@@H]2CCCC[C@H]2C1 (relative stereo)
Cannabinoid receptor 2 [1]
  EC50: > 20000 nM

## Cc1ccc(C(=O)Nc2ccccc2S(C)(=O)=O)cc1S(=O)(=O)N1CCCCC1
Cannabinoid receptor 2 [1]
  EC50: 6 nM
Cannabinoid receptor 2 [2]
  Activity: 96%
Homo sapiens
  Selectivity ratio: 66

## Cc1ccc(C(=O)N2CCC3CCCCC3C2)cc1S(=O)(=O)N1CCC1 (stereo not drawn)
Cannabinoid receptor 2 [1]
  EC50: 13 nM
Cannabinoid receptor 2 [2]
  Activity: 94%
Homo sapiens
  Selectivity ratio: > 1500

## Cc1ccc(C(=O)Nc2ccc(Cl)cc2)cc1S(=O)(=O)N1CCCCC1
Cannabinoid receptor 2 [1]
  EC50: 14100 nM
Cannabinoid receptor 2 [2]
  Activity: 117%

## Cc1ccc(C(=O)Nc2ccccc2Cl)cc1S(=O)(=O)N1CCCCC1
Cannabinoid receptor 2 [1]
  EC50: 5 nM
Cannabinoid receptor 2 [2]
  Activity: 89%
Homo sapiens
  Selectivity ratio: 13

## Cc1ccc(C(=O)Nc2nccc3ccccc23)cc1S(=O)(=O)N1CCCCC1
Cannabinoid receptor 2 [1]
  EC50: 1 nM
Cannabinoid receptor 2 [2]
  Activity: 98%
Homo sapiens
  Selectivity ratio: 25

## Cc1ccc(C(=O)N[C@@H](C)C2CCCCC2)cc1S(=O)(=O)N1CCCCC1
Cannabinoid receptor 2 [1]
  EC50: 5 nM
Cannabinoid receptor 2 [2]
  Activity: 73%
Homo sapiens
  Selectivity ratio: 2

## O=C(NC1CCCCC1)c1ccc(Cl)c(S(=O)(=O)N2CCCC2)c1
Cannabinoid receptor 2 [1]
  EC50: 3 nM
Cannabinoid receptor 2 [2]
  Activity: 74%
Homo sapiens
  Selectivity ratio: 85

## Cc1ccc(C(=O)N2CCC3CCCCC3C2)cc1S(=O)(=O)N1CCCC1 (stereo not drawn)
Cannabinoid receptor 2 [1]
  EC50: 4 nM
Cannabinoid receptor 2 [2]
  Activity: 94%
Homo sapiens
  Selectivity ratio: 2240

## Cc1ccc(C(=O)NC2CCCCC2)cc1S(=O)(=O)N1CCCCC1
Cannabinoid receptor 2 [1]
  EC50: 14 nM
Cannabinoid receptor 2 [2]
  Activity: 86%
Homo sapiens
  Selectivity ratio: 24

## COc1ccccc1NC(=O)c1ccc(C)c(S(=O)(=O)N2CCCCC2)c1
Cannabinoid receptor 2 [1]
  EC50: 21 nM
Cannabinoid receptor 2 [2]
  Activity: 91%
Homo sapiens
  Selectivity ratio: 9

## O=C(c1ccc(C2CCCCC2)c(S(=O)(=O)N2CCCC2)c1)N1CCC2CCCCC2C1 (stereo not drawn)
Cannabinoid receptor 2 [1]
  EC50: > 20000 nM

## Cc1ccc(C(=O)Nc2cccc3cccnc23)cc1S(=O)(=O)N1CCCCC1
Cannabinoid receptor 2 [1]
  EC50: 4 nM
Cannabinoid receptor 2 [2]
  Activity: 100%
Homo sapiens
  Selectivity ratio: 7

## Cc1ccc(C(=O)N2CCC3CCCCC3C2)cc1S(=O)(=O)N1CCOCC1 (stereo not drawn)
Cannabinoid receptor 2 [1]
  EC50: 5 nM
Cannabinoid receptor 2 [2]
  Activity: 104%
Homo sapiens
  Selectivity ratio: 2640

## Cc1ccc(C(=O)N(C)c2ccccc2Cl)cc1S(=O)(=O)N1CCCCC1
Cannabinoid receptor 2 [1]
  EC50: > 20000 nM

## Cc1ccc(C(=O)N2CC[C@@H]3CCCC[C@H]3C2)cc1S(=O)(=O)N1CCCCC1 (relative stereo)
Cannabinoid receptor 2 [1]
  EC50: 1 nM
Cannabinoid receptor 2 [2]
  Activity: 93%
Homo sapiens
  Selectivity ratio: 6890

## Cc1ccc(C(=O)N2CCC3CCCCC3C2)cc1S(=O)(=O)N1CCCCCC1 (stereo not drawn)
Cannabinoid receptor 2 [1]
  EC50: 2 nM
Cannabinoid receptor 2 [2]
  Activity: 100%
Homo sapiens
  Selectivity ratio: 3280

## Cc1ccc(C(=O)N2CCCC3CCCCC32)cc1S(=O)(=O)N1CCCCC1 (stereo not drawn)
Cannabinoid receptor 2 [1]
  EC50: 6 nM
Cannabinoid receptor 2 [2]
  Activity: 82%
Homo sapiens
  Selectivity ratio: 94

## COc1ccc2c(c1)c(CCN1CCOCC1)c(C)n2C(=O)c1cccc(Cl)c1Cl
Cannabinoid receptor 2 [1]
  EC50: 0.65 nM
Cannabinoid receptor 2 [2]
  Activity: 44%

## O=C(NC1CCCCC1)c1cccc(S(=O)(=O)N2CCCC2)c1
Cannabinoid receptor 2 [1]
  EC50: > 20000 nM

## Cc1ccc(C(=O)Nc2ccc3ccccc3n2)cc1S(=O)(=O)N1CCCCC1
Cannabinoid receptor 2 [1]
  EC50: 195 nM
Cannabinoid receptor 2 [2]
  Activity: 45%

## CC(C)c1ccc(C(=O)N2CCC3CCCCC3C2)cc1S(=O)(=O)N1CCCC1 (stereo not drawn)
Cannabinoid receptor 2 [1]
  EC50: 0.4 nM
Cannabinoid receptor 2 [2]
  Activity: 101%
Homo sapiens
  Selectivity ratio: 2860

Reference: ChEMBL document CHEMBL1141512, “Arylsulfonamide CB2 receptor agonists: SAR and optimization of CB2 selectivity” (Bioorg Med Chem Lett, 2008)
